{"data": "Experimental data of several laboratories", "cell line": "HepG2", "observed": "cell growth or viability", "note": "Lines come from different studies, so protocols differ."}
{"Compound": "O[C@@H](CN[C@@H](COCC1CC1)Cc1ccccc1)c1cc(Cl)cc2c1-c1ccc(Cl)cc1C2", "time": "48 h", "CC50 [µM]": 19.9}
{"Compound": "COCC(=O)N1CCC[C@H](C(=O)NCc2nc(-c3ccc(OC)cc3)cs2)C1", "method": "ATP luminescence", "time": "96 h", "CC50 [µM]": "> 50"}
{"Compound": "O=C1C(NCCc2c[nH]c3ccccc23)=CC2=NCCc3c[nH]c1c32", "method": "MTT", "time": "72 h", "CC50 [µM]": 4}
{"Compound": "COCC(=O)N1CCC[C@@H](C(=O)NCc2nc(-c3ccccc3)cs2)C1", "method": "ATP luminescence", "time": "96 h", "CC50 [µM]": "> 50"}
{"Compound": "O[C@@H](CNCCCC(F)(F)F)c1cc(Cl)cc2c1-c1ccc(Cl)cc1C2", "time": "48 h", "CC50 [µM]": 13.8}
{"Compound": "COC1=CC2=[N+](C)CCc3c[nH]c(c32)C1=O", "method": "MTT", "time": "72 h", "CC50 [µM]": 12.5}
{"Compound": "CCOCC(=O)N1CCC[C@H](C(=O)NCc2nc(-c3ccccc3)cs2)C1", "method": "ATP luminescence", "time": "96 h", "CC50 [µM]": "> 50"}
{"Compound": "CCCCCCNC[C@H](O)c1cc(Cl)cc2c1-c1ccc(Cl)cc1C2", "time": "48 h", "CC50 [µM]": 4.8}
{"Compound": "O=C1C(NCCc2ccc(O)cc2)=CC2=NCCc3c[nH]c1c32", "method": "MTT", "time": "72 h", "CC50 [µM]": 4}
{"Compound": "CCCCCCCNC[C@@H](O)c1cc(Cl)cc2c1-c1ccc(Cl)cc1C2", "time": "48 h", "CC50 [µM]": 5}
{"Compound": "Cn1cc2c3c1C(=O)C(NCCc1ccc(O)cc1)=CC3=NCC2", "method": "MTT", "time": "72 h", "CC50 [µM]": 1}
{"Compound": "COCC(=O)N1CCC[C@H](C(=O)NCc2nc(-c3ccc(C#N)cc3)cs2)C1", "method": "ATP luminescence", "time": "96 h", "CC50 [µM]": "> 50"}
{"Compound": "CCCCCNC[C@@H](O)c1cc(Cl)cc2c1-c1ccc(Cl)cc1C2", "time": "48 h", "CC50 [µM]": 6}
{"Compound": "O=C1c2[nH]cc3c2C(=NCC3)c2c(-c3ccc(O)cc3)c[nH]c21", "method": "MTT", "time": "72 h", "CC50 [µM]": 0.3}
{"Compound": "Cn1nc2c(=O)n(C3CC3)cnc2c1[C@](O)(c1cnc(C(F)(F)F)c(Cl)c1)C(F)(F)F", "method": "ATP luminescence", "CC50 [µM]": "> 50"}
